Experimental data taken from publication PMC5395284 (Journal of Experimental Pharmacology, 2017).

Key:
[1] = after 2-week dosing of FLX; cited from earlier work
[2] = assay type: in vivo, Wistar rat
[3] = assay type: in vivo, Wistar rat; remark: listed apart in the source
[4] = system: Wistar rat brain; test: Brain neurotransmitter levels; assay type: in vivo; details: 4 weeks treatment
Outline: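 Wistar rats on high-fat diet for up to 4 weeks, caged ≤6 per cage at 25°C±2°C. Groups: control, oral SSRI test compound 20 mg/kg b.w., statin test compound 40 mg/kg b.w., or both, for 4 weeks. Brain (100 mg) homogenized in 1 mL 0.1 M perchloric acid with 0.05% EDTA, centrifuged 18,000 rpm, 10 min, 4°C. Mean±SD, n=6; p<0.05 versus lipid control.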

[5] = system: hyperlipidemic Wistar rats; test: Plasma lipid levels; assay type: in vivo, Wistar rat; details: 4 weeks treatment; for reduction in total cholesterol level: plasma, in comparison to lipid control
[6] = STT+FLX compared to STT monotherapy
[7] = STT+FLX for 4 weeks compared to STT-alone treatment

SMILES | increase in bioavailability [1] | brain concentration of 5-hydroxytryptamine (5HT) ([4]; mean±SD, n=6) | effect on brain level of HIAA ([4]; versus control) | effect on plasma triglyceride level ([5]; versus lipid control) | reduction in total cholesterol level [5] | also measured
COc1ccc2[nH]c([S+]([O-])Cc3ncc(C)c(OC)c3C)nc2c1 (stereo not drawn) [omeprazole] | 7.1 fold | – | – | – | – | –
COc1ccc2c(c1)[C@]13CCCC[C@@H]1[C@H](C2)N(C)CC3 [dextromethorphan] | 27 fold | – | – | – | – | –
CCC(C)(C)C(=O)O[C@H]1C[C@@H](C)C=C2C=C[C@H](C)[C@H](CC[C@@H](O)C[C@@H](O)CC(=O)O)[C@H]21 [STA, simvastatin acid] | – | – | – | – | – | reduction in bioavailability (AUC0−∞) in plasma [2, 6]: 36%
CCC(C)(C)C(=O)O[C@H]1C[C@@H](C)C=C2C=C[C@H](C)[C@H](CC[C@@H]3C[C@@H](O)CC(=O)O3)[C@H]21 [STT, simvastatin] | – | 0.45 ± 0.14 µg/g | unaffected | significant reduction | 41.6% | percentage increase in AUC0−t in brain [3, 6]: 79%; effect on brain level of dopamine ([4]; versus control): unaffected; effect on plasma HDL level ([5]; versus lipid control): increase in plasma HDL level; increase in AUC in plasma [2, 7]: 41.6%; increase in Cmax in plasma [2, 7]: 57.9%
CNCCC(Oc1ccc(C(F)(F)F)cc1)c1ccccc1 (stereo not drawn) [FLX, fluoxetine] | – | 0.62 ± 0.15 µg/g | failed to alter | failed to produce any significant effect | 16.3% | accumulation in the brain relative to plasma ([3]; after multiple-dose administration): multifold higher; brain concentration of dopamine ([4]; mean±SD, n=6): 1.48 ± 0.14 µg/g
